# Assay results from different studies.
# Compare with care: the assays were run in different laboratories.
# Target: Tyrosine-protein kinase HCK (HCK, Homo sapiens, UniProt P08631)
Compound,read-out,method,tested at,remaining binding [%]
O=C(c1ccc(Nc2ncc(Cl)c(-c3cc4ccccc4s3)n2)cc1)N1CCC(N2CCCC2)CC1,binding,competition with immobilised ligand,1 µM,100
CN(C)c1nccc(-c2cnc3ncccn23)n1,binding,,1 µM,100
COc1ncc2cc3ccccc3nc2c1C#N,cell-free assay,competition with immobilised ligand,5 µM,100
C[C@H]1CCN(c2nccc(-c3cnn4ncccc34)n2)C1,binding,,1 µM,95
CC(C)CC(=O)N1CCc2nc(-c3ccc(Br)cc3)nc(N(C)Cc3ccccc3)c2C1,cell-free assay,competition with immobilised ligand,0.1 µM,94
N[C@H]1CCN(c2nccc(-c3cnn4ncccc34)n2)C1,binding,,1 µM,98
Nc1ncc2c(n1)-c1c([nH]c3ccc(C#CC4CC4)cc13)CCCC2,binding,competition with immobilised ligand,1 µM,100
CCN1CCN(Cc2ccc(C(=O)Nc3ccc(C)c(Oc4ccc5c(c4)CC(=O)N5)c3)cc2C(F)(F)F)CC1,binding,competition with immobilised ligand,1 µM,80
O=C(Nc1cnc(Oc2ccc(F)cc2)nc1)N1CCc2ncccc2[C@@H]1c1ccc(F)cc1,cell-free assay,competition with immobilised ligand,1 µM,96
CN(CCCC(F)(F)F)c1nccc(-c2cnn3ncccc23)n1,binding,,1 µM,99
CNC(=O)[C@@H]1CC[C@@H](n2c(-c3ccc4cnccc4c3)nc3ccc(C(=O)NCc4cccc(C(N)=O)c4)cc32)C1,binding,competition with immobilised ligand,1 µM,93
O=C(NCCCN1CCOCC1)c1ccc(Nc2ncc(Cl)c(-c3ccc(Cl)s3)n2)cc1,binding,competition with immobilised ligand,1 µM,100
CC1CCCN1c1nccc(-c2cnn3ncccc23)n1 (stereo not drawn),binding,,1 µM,100
CS(=O)(=O)c1cc(C2(NC(=O)c3cncc4c3cnn4-c3ccc(F)cc3)CC2)ccn1,cell-free assay,competition with immobilised ligand,1 µM,100
CN(C)c1nccc(-c2cnn3ncccc23)n1,binding,,1 µM,100
CO[C@@H](C)c1c(Nc2ccc([C@H](N(C)C(=O)C3CCS(=O)(=O)CC3)C(F)(F)F)cc2)cnc2cc(Cl)nn12,cell-free assay,competition with immobilised ligand,1 µM,100
c1cncc(-c2cccc(Nc3nccc(NC4CCCCC4)n3)c2)c1,binding,competition with immobilised ligand,10 µM,3.1
O=C1NC(c2ccccn2)Sc2ccccc21 (stereo not drawn),cell-free assay,competition with immobilised ligand,1 µM,90
O=C(c1ccc(Nc2ncc(Cl)c(-c3ccc(Cl)s3)n2)cc1)N1CCC(N2CCCC2)CC1,binding,competition with immobilised ligand,1 µM,100
CN1CCN(c2cnc3c(C4CCN(C(=O)c5ccc(OC(F)(F)F)cc5N)CC4)ncnc3c2)CC1,cell-free assay,competition with immobilised ligand,1 µM,95
O=C(Nc1c[nH]nc1C(=O)NC1CCNCC1)c1cc(F)cc(F)c1,binding,competition with immobilised ligand,1 µM,100
